From ChEMBL document CHEMBL1138325, “Design, synthesis, in vitro, and in vivo characterization of phenylpiperazines and pyridinylpiperazines as potent and selective antagonists of the melanocortin-4 receptor” (J Med Chem, 2007)
Calls of active or inactive are those of the source. The calls are words filed in the database; no cut-off is given here.

Tests used:
[1] = Tmax in CD1 mouse at 10 mg/kg, po; format: ADME, organism-based; parameters: dose 10 mg/kg, route oral; settings: in vivo
In short: (§1)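 CD-1 mice, three animals per route; single i.v. dose at 5 mg/kg and oral gavage at 10 mg/kg. Plasma PK parameters derived; brain concentrations and brain/plasma ratios taken from the i.v. dosing at 1 and 4 h.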

Mus musculus [2] = experiment: Increase in lean body mass in Lewis lung carcinoma bearing C57BL/6J mouse at 3 mg/kg, ip bid after 4 days; format: functional; settings: route intraperitoneal
In short: (§2)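 Male C57BL/6J mice inoculated with Lewis lung carcinoma cells. From day 11 after inoculation, mice were dosed i.p. twice daily at 3 or 9 mg/kg for 4 days and compared with vehicle-treated tumor-bearing controls. Food intake and body weight were recorded; lean body mass was measured by DEXA.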

[3] = target: T1, Growth hormone secretagogue receptor type 1 (Homo sapiens, UniProt Q92847); experiment: Agonist activity at GHSR; format: functional
T1 sequence (Q92847 whole entry): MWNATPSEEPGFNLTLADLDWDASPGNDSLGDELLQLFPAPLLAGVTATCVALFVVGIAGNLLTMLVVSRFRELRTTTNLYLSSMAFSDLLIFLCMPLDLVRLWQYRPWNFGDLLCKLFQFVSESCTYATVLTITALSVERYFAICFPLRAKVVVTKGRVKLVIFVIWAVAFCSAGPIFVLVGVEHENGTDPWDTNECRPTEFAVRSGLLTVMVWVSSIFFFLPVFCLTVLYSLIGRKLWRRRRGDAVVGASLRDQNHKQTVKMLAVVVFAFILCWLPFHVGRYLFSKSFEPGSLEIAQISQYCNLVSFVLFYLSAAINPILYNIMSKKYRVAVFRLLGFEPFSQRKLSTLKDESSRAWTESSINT

Melanocortin receptor 3 [4] = target: Melanocortin receptor 3 (Homo sapiens, UniProt P41968); experiment: Displacement of [125I]NDPMSH from human MC3R expressed in HEK293 cells; format: cell-based
Sequence of Melanocortin receptor 3 (Homo sapiens, UniProt P41968) (P41968 whole entry): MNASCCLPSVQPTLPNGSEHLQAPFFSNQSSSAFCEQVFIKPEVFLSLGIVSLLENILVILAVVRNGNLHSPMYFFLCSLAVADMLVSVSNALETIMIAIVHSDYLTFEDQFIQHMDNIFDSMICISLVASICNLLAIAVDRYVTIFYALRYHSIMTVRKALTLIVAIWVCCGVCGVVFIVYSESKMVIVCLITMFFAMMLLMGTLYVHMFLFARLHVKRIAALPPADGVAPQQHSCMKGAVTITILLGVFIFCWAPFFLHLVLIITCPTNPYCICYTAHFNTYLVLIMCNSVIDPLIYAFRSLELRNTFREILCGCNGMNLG

[5] = Half life in monkey at 5 mg/kg, iv; format: ADME, organism-based, Macaca mulatta; parameters: dose 5 mg/kg, route intravenous; settings: rhesus monkey, in vivo
Melanocortin receptor 4 [6] = target: Melanocortin receptor 4 (Mus musculus, UniProt P56450); experiment: Binding affinity to mouse MC4R
Sequence of Melanocortin receptor 4 (Mus musculus, UniProt P56450) (P56450 whole entry): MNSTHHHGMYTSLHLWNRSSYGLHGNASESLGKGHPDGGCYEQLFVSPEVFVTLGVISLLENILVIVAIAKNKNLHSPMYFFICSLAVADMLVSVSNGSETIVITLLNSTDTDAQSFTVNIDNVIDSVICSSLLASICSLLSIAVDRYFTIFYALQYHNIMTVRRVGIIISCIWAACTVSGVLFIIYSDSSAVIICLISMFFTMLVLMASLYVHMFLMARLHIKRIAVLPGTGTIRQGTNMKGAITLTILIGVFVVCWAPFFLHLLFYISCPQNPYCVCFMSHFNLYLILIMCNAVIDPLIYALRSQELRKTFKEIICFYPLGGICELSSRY

[7] = Volume of distribution in Sprague-Dawley rat at 5 mg/kg, iv and 10 mg/kg, po; format: ADME, organism-based; settings: in vivo
In short: (§3)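 Sprague–Dawley rats, three animals per route; i.v. dose 5 mg/kg and oral 10 mg/kg. Brain concentrations and brain/plasma ratios taken from the oral dosing at 1 and 4 h post-dose.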

[8] = Drug level in CD1 mouse brain at 5 mg/kg, iv after 4 hrs; format: ADME, organism-based; parameters: dose 5 mg/kg, route intravenous; settings: read-out: Drug uptake
In short: (§4)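 CD-1 mice, three animals, dosed i.v. at 5 mg/kg and by oral gavage at 10 mg/kg. Plasma CL, Vd, t1/2, Cmax, Tmax, oral AUC and F% were derived. Brain concentrations and brain/plasma ratios at 1 and 4 h were taken from the i.v. dosing.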

[9] = Ratio of drug level in brain to plasma in CD1 mouse at 10 mg/kg, ip; format: ADME, organism-based; parameters: dose 10 mg/kg, route intraperitoneal; settings: read-out: BPR
Cytochrome P450 2C19 = Cytochrome P450 2C19 (Homo sapiens, UniProt P33261); experiment: Inhibition of CYP2C19; format: ADME
Sequence of Cytochrome P450 2C19 (P33261 whole entry): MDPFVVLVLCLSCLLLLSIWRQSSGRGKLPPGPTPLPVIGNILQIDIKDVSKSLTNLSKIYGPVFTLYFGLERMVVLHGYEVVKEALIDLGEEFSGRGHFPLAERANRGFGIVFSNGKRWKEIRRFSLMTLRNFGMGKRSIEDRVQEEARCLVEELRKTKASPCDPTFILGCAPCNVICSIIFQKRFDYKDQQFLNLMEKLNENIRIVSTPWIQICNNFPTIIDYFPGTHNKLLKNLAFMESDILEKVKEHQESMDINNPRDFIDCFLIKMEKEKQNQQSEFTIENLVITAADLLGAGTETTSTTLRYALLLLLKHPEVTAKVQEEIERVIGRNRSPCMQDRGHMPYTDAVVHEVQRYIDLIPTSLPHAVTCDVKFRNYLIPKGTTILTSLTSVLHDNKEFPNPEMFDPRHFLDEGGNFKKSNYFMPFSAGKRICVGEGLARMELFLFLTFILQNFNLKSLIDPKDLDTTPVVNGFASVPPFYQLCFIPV

Cytochrome P450 2D6 = Cytochrome P450 2D6 (Homo sapiens, UniProt P10635); experiment: Inhibition of CYP2D6; format: ADME
Sequence of Cytochrome P450 2D6 (P10635 whole entry): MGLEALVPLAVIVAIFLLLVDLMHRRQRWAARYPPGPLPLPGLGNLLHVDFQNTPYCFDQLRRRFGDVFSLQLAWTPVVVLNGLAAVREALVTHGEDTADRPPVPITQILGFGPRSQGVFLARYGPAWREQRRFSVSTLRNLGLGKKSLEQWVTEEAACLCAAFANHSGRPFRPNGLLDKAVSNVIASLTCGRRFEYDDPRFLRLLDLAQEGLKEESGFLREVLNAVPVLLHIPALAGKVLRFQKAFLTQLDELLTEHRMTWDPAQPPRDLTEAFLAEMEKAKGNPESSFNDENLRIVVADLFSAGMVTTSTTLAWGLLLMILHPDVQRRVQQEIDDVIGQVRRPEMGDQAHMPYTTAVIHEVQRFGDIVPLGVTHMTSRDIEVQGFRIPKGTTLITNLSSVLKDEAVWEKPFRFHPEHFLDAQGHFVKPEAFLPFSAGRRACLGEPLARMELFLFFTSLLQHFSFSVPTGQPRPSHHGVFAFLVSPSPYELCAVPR

Mus musculus [10] = experiment: Increase in body weight in Lewis lung carcinoma bearing C57BL/6J mouse at 9 mg/kg, ip bid after 4 days; format: functional, organism-based; parameters: dose 9 mg/kg; in short: as §2
[11] = AUC in Sprague-Dawley rat at 10 mg/kg, po; format: ADME, organism-based; parameters: dose 10 mg/kg, route oral; settings: plasma
[12] = Bioavailability in monkey at 10 mg/kg, po; format: ADME, organism-based, Macaca mulatta; settings: rhesus monkey, in vivo
[13] = Tmax in monkey at 10 mg/kg, po; format: ADME, organism-based, Macaca mulatta; parameters: dose 10 mg/kg, route oral; settings: rhesus monkey, in vivo
[14] = Volume of distribution in monkey at 5 mg/kg, iv; format: ADME, organism-based, Macaca mulatta; parameters: dose 5 mg/kg, route intravenous; settings: rhesus monkey, in vivo
[15] = Clearance in Sprague-Dawley rat at 5 mg/kg, iv and 10 mg/kg, po; format: ADME, organism-based; settings: in vivo
[16] = Cmax in Sprague-Dawley rat at 10 mg/kg, po; format: ADME, organism-based; parameters: dose 10 mg/kg, route oral; settings: in vivo
[17] = AUC in CD1 mouse at 10 mg/kg, po; format: ADME, organism-based; parameters: dose 10 mg/kg, route oral; settings: plasma; in short: as §4
[18] = Drug level in Sprague-Dawley rat brain at 10 mg/kg, po after 1 hr; format: ADME, organism-based; parameters: dose 10 mg/kg, route oral; settings: read-out: Drug uptake
[19] = Clearance in monkey at 5 mg/kg, iv; format: ADME, organism-based, Macaca mulatta; parameters: dose 5 mg/kg, route intravenous; settings: rhesus monkey, in vivo
[20] = Volume of distribution in CD1 mouse at 5 mg/kg, iv; format: ADME, organism-based; parameters: dose 5 mg/kg, route intravenous; settings: in vivo; in short: as §1
Melanocortin receptor 5 = Melanocortin receptor 5 (Homo sapiens, UniProt P33032); experiment: Displacement of [125I]NDPMSH from human MC5R expressed in HEK293 cells; format: cell-based
Sequence of Melanocortin receptor 5 (P33032 whole entry): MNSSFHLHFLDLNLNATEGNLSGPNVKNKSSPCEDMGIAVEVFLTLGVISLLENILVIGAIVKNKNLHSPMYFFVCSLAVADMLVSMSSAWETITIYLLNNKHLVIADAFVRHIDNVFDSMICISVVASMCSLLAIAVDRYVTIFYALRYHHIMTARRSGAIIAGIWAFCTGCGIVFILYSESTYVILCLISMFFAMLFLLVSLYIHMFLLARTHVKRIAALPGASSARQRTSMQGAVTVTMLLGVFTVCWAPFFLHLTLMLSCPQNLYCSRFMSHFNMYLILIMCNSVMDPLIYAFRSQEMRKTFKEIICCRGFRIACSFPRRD

[21] = Oral bioavailability in Sprague-Dawley rat at 10 mg/kg, po; format: ADME, organism-based; settings: in vivo; in short: as §3
[22] = Bioavailability in dog at 10 mg/kg, po; format: ADME, organism-based, Canis lupus familiaris; settings: in vivo
[23] = Clearance in CD1 mouse at 5 mg/kg, iv; format: ADME, organism-based; parameters: dose 5 mg/kg, route intravenous; settings: in vivo; in short: as §4
[24] = Ratio of drug level in brain to plasma in Sprague-Dawley rat at 10 mg/kg, po after 4 hrs; format: ADME, organism-based; parameters: dose 10 mg/kg, route oral; settings: brain and plasma, read-out: BPR; in short: as §3
[25] = Cmax in CD1 mouse at 10 mg/kg, ip; format: ADME, organism-based; parameters: dose 10 mg/kg, route intraperitoneal; settings: in vivo
In short: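 CD-1 mice, single intraperitoneal dose of 10 mg/kg, n = 3. Plasma concentration followed over time, giving Cmax, Tmax and AUC.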

[26] = Cmax in CD1 mouse at 10 mg/kg, po after 6 hrs; format: ADME, organism-based; parameters: dose 10 mg/kg, route oral; settings: in vivo; in short: as §4
Mus musculus [27] = experiment: Increase in food intake in Lewis lung carcinoma bearing C57BL/6J mouse at 9 mg/kg, ip bid after 4 days; format: functional, organism-based; parameters: dose 9 mg/kg; in short: as §2
[28] = Ratio of drug level in brain to plasma in CD1 mouse at 5 mg/kg, iv after 1 hr; format: ADME, organism-based; parameters: dose 5 mg/kg, route intravenous; settings: brain and plasma, read-out: BPR
[29] = Clearance in dog at 5 mg/kg, iv; format: ADME, organism-based, Canis lupus familiaris; parameters: dose 5 mg/kg, route intravenous; settings: in vivo
[30] = AUC in dog at 5 mg/kg, iv; format: ADME, organism-based, Canis lupus familiaris; parameters: dose 5 mg/kg, route intravenous; settings: plasma
Mus musculus [31] = experiment: Increase in body weight in Lewis lung carcinoma bearing C57BL/6J mouse at 3 mg/kg, ip bid after 4 days; format: functional, organism-based; parameters: dose 3 mg/kg; in short: as §2
[32] = target: T1, Growth hormone secretagogue receptor type 1; experiment: Binding affinity to GHSR
[33] = AUC in monkey at 5 mg/kg, iv; format: ADME, organism-based, Macaca mulatta; parameters: dose 5 mg/kg, route intravenous; settings: rhesus monkey, plasma
[34] = Distribution coefficient, log D by shake flask method; format: physicochemical; settings: octanol/water
In short: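 LogD measured by the shake-flask method; described elsewhere in the paper as lipophilicity at pH 7.4.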

[35] = Drug level in Sprague-Dawley rat brain at 10 mg/kg, po after 4 hrs; format: ADME, organism-based; parameters: dose 10 mg/kg, route oral; settings: read-out: Drug uptake
[36] = Cmax in monkey at 10 mg/kg, po; format: ADME, organism-based, Macaca mulatta; parameters: dose 10 mg/kg, route oral; settings: rhesus monkey, in vivo
[37] = Drug level in CD1 mouse brain at 5 mg/kg, iv after 1 hr; format: ADME, organism-based; parameters: dose 5 mg/kg, route intravenous; settings: read-out: Drug uptake; in short: as §4
[38] = Ratio of drug level in brain to plasma in CD1 mouse at 5 mg/kg, iv after 4 hrs; format: ADME, organism-based; parameters: dose 5 mg/kg, route intravenous; settings: brain and plasma, read-out: BPR
[39] = Cmax in dog at 10 mg/kg, po; format: ADME, organism-based, Canis lupus familiaris; parameters: dose 10 mg/kg, route oral; settings: in vivo
[40] = Half life in dog at 5 mg/kg, iv; format: ADME, organism-based, Canis lupus familiaris; parameters: dose 5 mg/kg, route intravenous; settings: in vivo
Melanocortin receptor 3 [41] = target: Melanocortin receptor 3 (Mus musculus, UniProt P33033); experiment: Binding affinity to mouse MC3R
Sequence of Melanocortin receptor 3 (Mus musculus, UniProt P33033) (P33033 whole entry): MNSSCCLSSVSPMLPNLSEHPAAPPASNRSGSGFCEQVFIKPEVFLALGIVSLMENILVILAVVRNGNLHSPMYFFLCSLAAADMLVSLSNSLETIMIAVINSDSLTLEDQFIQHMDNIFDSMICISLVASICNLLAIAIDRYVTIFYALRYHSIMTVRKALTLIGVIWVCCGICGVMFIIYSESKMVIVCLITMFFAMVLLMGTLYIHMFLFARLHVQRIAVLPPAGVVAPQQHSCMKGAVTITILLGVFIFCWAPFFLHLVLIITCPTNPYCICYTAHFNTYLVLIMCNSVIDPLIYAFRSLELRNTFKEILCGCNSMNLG

Melanocortin receptor 4 [42] = target: T2, Melanocortin receptor 4 (Homo sapiens, UniProt P32245); experiment: Antagonist activity at human MC4R expressed in HEK293 cells assessed as inhibition of alpha-MSH-stimulated cAMP production; format: functional, cell-based
T2 sequence (P32245 whole entry): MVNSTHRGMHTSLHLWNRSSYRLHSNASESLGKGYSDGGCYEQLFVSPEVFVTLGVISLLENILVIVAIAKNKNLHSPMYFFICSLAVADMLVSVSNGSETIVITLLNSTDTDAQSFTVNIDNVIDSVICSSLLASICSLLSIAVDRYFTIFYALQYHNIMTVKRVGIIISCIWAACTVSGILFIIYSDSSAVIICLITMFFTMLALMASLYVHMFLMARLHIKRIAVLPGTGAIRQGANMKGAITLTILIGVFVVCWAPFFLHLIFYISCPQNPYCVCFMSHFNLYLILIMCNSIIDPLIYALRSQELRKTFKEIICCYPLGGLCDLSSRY

Cytochrome P450 2C9 = Cytochrome P450 2C9 (Homo sapiens, UniProt P11712); experiment: Inhibition of CYP2C9; format: ADME
Sequence of Cytochrome P450 2C9 (P11712 whole entry): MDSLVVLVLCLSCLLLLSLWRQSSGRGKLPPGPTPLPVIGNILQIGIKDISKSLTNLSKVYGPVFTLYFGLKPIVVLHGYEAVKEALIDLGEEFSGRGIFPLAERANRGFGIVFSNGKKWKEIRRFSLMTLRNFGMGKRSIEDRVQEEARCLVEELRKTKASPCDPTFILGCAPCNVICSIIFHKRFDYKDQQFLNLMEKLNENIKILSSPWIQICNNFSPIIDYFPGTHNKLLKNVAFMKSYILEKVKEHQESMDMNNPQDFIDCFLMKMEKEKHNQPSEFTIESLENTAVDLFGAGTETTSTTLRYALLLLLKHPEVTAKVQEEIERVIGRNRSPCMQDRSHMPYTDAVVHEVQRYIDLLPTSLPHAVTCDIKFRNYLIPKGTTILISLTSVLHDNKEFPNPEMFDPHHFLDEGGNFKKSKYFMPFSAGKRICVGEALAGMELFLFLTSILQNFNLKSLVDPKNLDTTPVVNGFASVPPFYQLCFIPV

Melanocortin receptor 4 [43] = target: T2, Melanocortin receptor 4; experiment: Displacement of [125I]NDPMSH from human MC4R expressed in HEK293 cells; format: cell-based
Mus musculus [44] = experiment: Increase in lean body mass in Lewis lung carcinoma bearing C57BL/6J mouse at 9 mg/kg, ip bid after 4 days; format: functional; settings: route intraperitoneal; in short: as §2
[45] = Volume of distribution in dog at 5 mg/kg, iv; format: ADME, organism-based, Canis lupus familiaris; parameters: dose 5 mg/kg, route intravenous; settings: in vivo
[46] = AUC in monkey at 10 mg/kg, po; format: ADME, organism-based, Macaca mulatta; parameters: dose 10 mg/kg, route oral; settings: rhesus monkey, plasma

With `CC(C)C[C@H](NC(=O)CCN(C)C)c1cc(Cl)ccc1N1CCN(C(=O)[C@H](C)Cc2ccc(Cl)cc2)CC1` the Tmax [1] was 0.5 h, the Activity (Mus musculus [2]) was 7% and the EC50 [3] was 0.72 µM. For the same compound, the Intrinsic activity [3] was 47%, the Ki (Melanocortin receptor 3 [4]) was 0.71 µM and the half-life [5] was 4.1 h. The Ki (Melanocortin receptor 4 [6]) was 0.018 µM, the Vd [7] was 2.5 L/kg and the concentration at 4 h [8] was 177 ng/g. The Kp [9] was 2, the IC50 (Cytochrome P450 2C19) was > 10 µM and the IC50 (Cytochrome P450 2D6) was > 10 µM. The Activity (Mus musculus [10]) was “Active”, the AUC [11] was 1.87 µg·h/mL and the bioavailability [12] was 13.1%. For the same compound, the Tmax [13] was 2.7 h, the Vd [14] was 8.5 L/kg and the clearance [15] was 0.78 L/h/kg. For the same compound, the Cmax [16] was 0.163 µg/mL, the AUC [17] was 1.16 µg·h/mL and the concentration at 1 h [18] was 3 ng/g. The clearance [19] was 1.46 L/h/kg, the Vd [20] was 11 L/kg and the Ki (Melanocortin receptor 5) was 0.6 µM. The bioavailability [21] was 18%, the bioavailability [22] was 29.4% and the clearance [23] was 2.16 L/h/kg. For the same compound, the Kp at 4 h [24] was 0.3, the Cmax [25] was 1.52 µg/mL and the Cmax [26] was 0.132 µg/mL. The Activity (Mus musculus [27]) was “Active”, the Kp at 1 h [28] was 2.4 and the clearance [29] was 1.76 L/h/kg. For the same compound, the AUC [30] was 2.51 µg·h/mL, the Activity (Mus musculus [31]) was “Active” and the Ki [32] was 0.46 µM. The AUC [33] was 3.7 µg·h/mL, the logD [34] was 3.9 and the concentration at 4 h [35] was 27 ng/g. For the same compound, the Cmax [36] was 0.108 µg/mL, the concentration at 1 h [37] was 800 ng/g and the Kp at 4 h [38] was 2.2. It also gave a Cmax [39] of 0.142 µg/mL, a half-life [40] of 4.7 h and a Ki (Melanocortin receptor 3 [41]) of 0.34 µM. For the same compound, the IC50 (Melanocortin receptor 4 [42]) was 0.93 µM, the IC50 (Cytochrome P450 2C9) was > 10 µM and the Ki (Melanocortin receptor 4 [43]) was 0.0034 µM. It also gave an Activity (Mus musculus [44]) of 15%, a Vd [45] of 11.8 L/kg and an AUC [46] of 1.07 µg·h/mL.
